In ChEMBL document CHEMBL1138110, “Microwave-assisted synthesis of N-alkylated benzotriazole derivatives: antimicrobial studies” (2006):
Where a name gives a salt, the structure may show the parent alone.

Tests used:
[1] = system: Escherichia coli; assay: Antibacterial activity against Escherichia coli by disk diffusion method at 25 ug/disk; assay type: functional; details: read-out: IZ
Outline: (§1)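 Bacteria kept on LB agar, grown in LB broth, spun 10,000 rpm 5 min, pellet taken up in double-distilled water, density set by hemocytometer to about 10^4 CFU/mL for plate inoculation. Paper disks carried 25 µg test compound or 10 µg streptomycin/tetracycline reference; DMSO-only disks as negative control. Plates held at 4 °C ≥2 h, then 28 °C; inhibition zone diameter (mm) read at 24 h; mean of three determinations.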

[2] = system: Fusarium verticillioides; assay: Antifungal activity against Fusarium moniliforme by disk diffusion method at 25 ug/disk; assay type: functional; details: read-out: IZ
Outline: (§2)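 Fungi kept on potato dextrose agar at 28 °C; conidia scraped from 5–15 day PDA cultures into distilled water, filtered through sterile cotton, resuspended, adjusted by hemocytometer to about 10^6 CFU/mL. Paper disks bore 25 µg compound, 10 µg nystatin reference, or DMSO alone. Plates at 4 °C ≥2 h, then 28 °C; zone diameter (mm) read at 48 h; mean of three determinations.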

[3] = system: Pseudomonas fluorescens; assay: Antibacterial activity against Pseudomonas fluorescens by disk diffusion method at 25 ug/disk; assay type: functional; details: read-out: IZ; outline: as §1
[4] = system: Fusarium oxysporum; assay: Antifungal activity against Fusarium oxysporum by disk diffusion method at 25 ug/disk; assay type: functional; details: read-out: IZ; outline: as §2
[5] = system: Trichoderma; assay: Antifungal activity against Trichoderma species by disk diffusion method at 25 ug/disk; assay type: functional; details: read-out: IZ; outline: as §2
[6] = system: Aspergillus niger; assay: Antifungal activity against Aspergillus niger by disk diffusion method at 25 ug/disk; assay type: functional; details: read-out: IZ; outline: as §2
[7] = system: Xanthomonas campestris; assay: Antibacterial activity against Xanthomonas campestris pvs by disk diffusion method at 25 ug/disk; assay type: functional; details: read-out: IZ; outline: as §1
[8] = system: Aspergillus flavus; assay: Antifungal activity against Aspergillus flavus by disk diffusion method at 25 ug/disk; assay type: functional; details: read-out: IZ; outline: as §2
[9] = system: Bacillus subtilis; assay: Antibacterial activity against Bacillus subtilis by disk diffusion method at 25 ug/disk; assay type: functional; details: read-out: IZ; outline: as §1
[10] = system: Xanthomonas oryzae; assay: Antibacterial activity against Xanthomonas oryzae by disk diffusion method at 10 ug/disk; assay type: functional; details: read-out: IZ
[11] = system: Xanthomonas campestris; assay: Antibacterial activity against Xanthomonas campestris pvs by disk diffusion method at 10 ug/disk; assay type: functional; details: read-out: IZ
[12] = system: Xanthomonas oryzae; assay: Antibacterial activity against Xanthomonas oryzae by disk diffusion method at 25 ug/disk; assay type: functional; details: read-out: IZ
[13] = system: Pseudomonas fluorescens; assay: Antibacterial activity against Pseudomonas fluorescens by disk diffusion method at 10 ug/disk; assay type: functional; details: read-out: IZ
[14] = system: Bacillus subtilis; assay: Antibacterial activity against Bacillus subtilis by disk diffusion method at 10 ug/disk; assay type: functional; details: read-out: IZ
[15] = system: Escherichia coli; assay: Antibacterial activity against Escherichia coli by disk diffusion method at 10 ug/disk; assay type: functional; details: read-out: IZ; outline: as §1
[16] = system: Trichoderma; assay: Antifungal activity against Trichoderma species by disk diffusion method at 10 ug/disk; assay type: functional, organism-based
Outline: (§3)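 Fungi kept on potato dextrose agar at 28 °C. Conidia scraped from 5–15 day PDA cultures into water, cotton-filtered, and adjusted by hemocytometer to ~10^6 CFU/mL. Disks carried 10 µg; DMSO-only disks as negative control. Plates held at 4 °C ≥2 h, then 28 °C; inhibition zone diameter (mm) read after 48 h. Mean of three determinations.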

[17] = system: Fusarium verticillioides; assay: Antifungal activity against Fusarium moniliforme by disk diffusion method at 10 ug/disk; assay type: functional, organism-based; outline: as §3
[18] = system: Fusarium oxysporum; assay: Antifungal activity against Fusarium oxysporum by disk diffusion method at 10 ug/disk; assay type: functional, organism-based; outline: as §3
[19] = system: Aspergillus flavus; assay: Antifungal activity against Aspergillus flavus by disk diffusion method at 10 ug/disk; assay type: functional, organism-based; outline: as §3
[20] = system: Aspergillus niger; assay: Antifungal activity against Aspergillus niger by disk diffusion method at 10 ug/disk; assay type: functional, organism-based; outline: as §3

| Compound | zone of inhibition at 25 µg/disc [1] [mm] | zone of inhibition at 25 µg/disc [2] [mm] | zone of inhibition at 25 µg/disc [3] [mm] | zone of inhibition at 25 µg/disc [4] [mm] | zone of inhibition at 25 µg/disc [5] [mm] | zone of inhibition at 25 µg/disc [6] [mm] | zone of inhibition at 25 µg/disc [7] [mm] | zone of inhibition at 25 µg/disc [8] [mm] | zone of inhibition at 25 µg/disc [9] [mm] | zone of inhibition at 10 µg/disc [10] [mm] | zone of inhibition at 10 µg/disc [11] [mm] | zone of inhibition at 25 µg/disc [12] [mm] | zone of inhibition at 10 µg/disc [13] [mm] | zone of inhibition at 10 µg/disc [14] [mm] | zone of inhibition at 10 µg/disc [15] [mm] | inhibition zone (IZ) [16] [mm] | inhibition zone (IZ) [17] [mm] | inhibition zone (IZ) [18] [mm] | inhibition zone (IZ) [19] [mm] | inhibition zone (IZ) [20] [mm] |
| --- | --- | --- | --- | --- | --- | --- | --- | --- | --- | --- | --- | --- | --- | --- | --- | --- | --- | --- | --- | --- |
| O=[N+]([O-])c1ccc(Cn2nnc3ccccc32)cc1 | 7 | 8 | 8 | 9 | 11 | 5 | 4 | 7 | 6 |  |  |  |  |  |  |  |  |  |  |  |
| CN(C)[C@@H]1C(O)=C(C(N)=O)C(=O)[C@@]2(O)C(O)=C3C(=O)c4c(O)cccc4[C@@](C)(O)[C@H]3C[C@@H]12 [TETRACYCLINE] |  |  |  |  |  |  |  |  |  | 11 | 12 |  |  |  |  |  |  |  |  |  |
| CCCn1nnc2ccccc21 | 4 | 4 | 1 | 6 | 1 | 5 | 3 | 4 | 6 |  |  | 2 |  |  |  |  |  |  |  |  |
| Cc1cc2c(cc1Cn1nnc3ccccc31)OCO2 | 20 | 18 | 22 | 22 | 20 | 16 | 18 | 19 | 18 |  |  | 19 |  |  |  |  |  |  |  |  |
| CCCCn1nnc2ccccc21 | 14 | 12 | 19 | 14 | 15 | 8 | 12 | 11 | 13 |  |  | 12 |  |  |  |  |  |  |  |  |
| O=C(Cn1nnc2ccccc21)c1ccc(Cl)cc1 | 5 | 3 | 3 | 6 | 2 | 4 | 4 | 5 | 6 |  |  | 2 |  |  |  |  |  |  |  |  |
| CN[C@@H]1[C@H](O[C@H]2[C@H](O[C@H]3[C@H](O)[C@@H](O)[C@H](N=C(N)N)[C@@H](O)[C@@H]3N=C(N)N)O[C@@H](C)[C@]2(O)C=O)O[C@@H](CO)[C@H](O)[C@H]1O [STREPTOMYCIN SULFATE] |  |  |  |  |  |  |  |  |  |  |  |  | 18 | 12 | 14 |  |  |  |  |  |
| COc1cc(Br)c(Cn2nnc3ccccc32)cc1OC | 15 | 13 | 18 | 14 | 16 | 9 | 12 | 10 | 12 |  |  |  |  |  |  |  |  |  |  |  |
| N#Cc1ccccc1-c1ccc(Cn2nnc3ccccc32)cc1 | 18 | 17 | 21 | 20 | 18 | 14 | 16 | 17 | 16 |  |  | 15 |  |  |  |  |  |  |  |  |
| NYSTATIN |  |  |  |  |  |  |  |  |  |  |  |  |  |  |  | 16 | 12 | 14 | 10 | 8 |
